Assay outcomes (PubChem)
CXCR6 inh: CXCR6 (human) receptor inhibition; inhibition, % at 20 µM; 360,000 compounds, 0.36% hits; AID 602244; O00574; CHO-K1 PathHunter CXCR6 beta-arrestin, luminescence; in the data active = inhibition above about 34%, passing the limit was not always enough;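 also: antagonist mode with CXCL16 agonist at 10 nM final; 0% = 10 nM CXCL16 with DMSO and 100% = unstimulated wells without agonist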
Target sequence (O00574 whole entry, looked up): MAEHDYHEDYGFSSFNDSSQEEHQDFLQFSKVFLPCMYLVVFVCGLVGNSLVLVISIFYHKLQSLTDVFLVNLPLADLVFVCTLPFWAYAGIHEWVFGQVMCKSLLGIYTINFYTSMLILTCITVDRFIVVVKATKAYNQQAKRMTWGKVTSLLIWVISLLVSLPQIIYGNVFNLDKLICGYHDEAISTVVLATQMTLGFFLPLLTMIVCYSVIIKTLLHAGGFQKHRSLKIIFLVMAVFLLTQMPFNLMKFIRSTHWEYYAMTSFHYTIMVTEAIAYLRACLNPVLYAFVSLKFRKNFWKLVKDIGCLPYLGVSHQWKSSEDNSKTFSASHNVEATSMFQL
APJ ag: agonists of human APJ apelin receptor; activation, % at 20 µM; CHO-K1 APJ PathHunter beta-arrestin, luminescence; 0% DMSO wells, 100% apelin; P35414; AID 2520; 330,000 compounds, 0.11% hits;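 active = activation more than six SD over the plate average, tested at 20 µM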;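 also: 0% = DMSO alone and 100% = apelin-13 at 10 nM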
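Incubation: overnight seeding, 90 min compound at 25 °C, 1 h detection; test system: PathHunter CHO-K1 APJ (AGTRL-1) beta-arrestin reporter cells; amount: 1000 cells/well; doses: one dose, 20 µM compound, 1% DMSO; measured by: beta-gal luminescence; measure: agonist-driven arrestin binding to APJ; benchmarks: negative DMSO alone, positive Apelin-13 at 10 nM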
CCR6 antag: blocks CCL20-driven beta-arrestin recruitment at human CCR6. 340,000 compounds, 0.49% hits. P51684. inhibition, % at 20 µM. CHO-K1 CCR6 PathHunter beta-arrestin, luminescence, CCL20-stimulated;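 active = compounds whose inhibition of the agonist-driven luminescence signal at 20 µM reaches about 50%, limit read from the data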;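 also: cells stimulated with CCL20 at 14 nM final; plate controls were DMSO with CCL20 for no effect and DMSO without agonist for full effect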
EBI2 antag: EBI2 (human) antagonism; P32249; EBI2 beta-arrestin recruitment, luminescence, 7a,25-OHC stimulated; inhibition, % at 5 µM; 360,000 compounds, 0.81% hits; AID 651636; in the data active = inhibition above about 38%;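 also: enzyme fragment complementation signal reports receptor beta-arrestin coupling in cells; 0% = agonist plus DMSO wells and 100% = wells without agonist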
Target sequence (P32249 whole entry, looked up, the tested form may be a part): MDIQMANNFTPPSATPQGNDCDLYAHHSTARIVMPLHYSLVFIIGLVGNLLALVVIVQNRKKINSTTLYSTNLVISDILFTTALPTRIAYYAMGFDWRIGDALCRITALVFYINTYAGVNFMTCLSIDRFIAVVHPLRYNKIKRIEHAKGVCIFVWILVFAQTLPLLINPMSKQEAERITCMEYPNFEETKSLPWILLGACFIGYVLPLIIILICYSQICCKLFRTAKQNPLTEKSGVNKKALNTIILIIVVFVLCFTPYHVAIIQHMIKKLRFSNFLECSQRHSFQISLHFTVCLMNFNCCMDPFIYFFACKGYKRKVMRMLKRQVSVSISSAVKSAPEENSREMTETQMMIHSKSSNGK
APJ antag: antagonists of human APJ apelin receptor. P35414. 330,000 compounds, 0.32% hits. AID 2521. inhibition, % at 20 µM. CHO-K1 APJ beta-arrestin complementation, luminescence;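 active = inhibition above about 40% at 20 µM, limit read from the data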;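 also: cells challenged with 10 nM apelin-13 agonist together with compound; plate controls were apelin-13 plus DMSO wells for no effect and DMSO wells lacking apelin-13 for full effect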
APJ antag conf: APJ receptor antagonism confirmation | shares compounds with APJ antag | APJ beta-arrestin recruitment, luminescence, antagonist mode | inhibition, % at 20 µM | 950 compounds, 66% hits; in the data active = inhibition above about 50%
The depositor's hits bear a star; · = no result given. Compounds with a hit are over-represented: about 1.5% of the library has one in this group of screens.

SMILES	CXCR6 inh	APJ ag	CCR6 antag	EBI2 antag	APJ antag	APJ antag conf
O=[N+]([O-])c1c(Nc2cccc(O)c2)cc(Cl)c2nonc12	111.2*	-6.9	104.0*	92.8*	94.4*	111.3*
Cc1[nH]n(-c2ccccc2)c(=O)c1C(C[N+](=O)[O-])c1ccc(F)cc1 (stereo unspecified)	11.2	1.3	16.3	-16.1	45.0*	16.4
Cc1ccc(NCCC(=O)c2ccccc2)cc1Cl	0.5	-0.8	5.1	7.7	-10.1	·
Cc1cc(C)nc(NNS(=O)(=O)c2ccc(Cl)cc2)n1	26.2	-17.2	53.4*	7.0	75.3*	112.6*
CC1(C2CC2)NC(=O)N(CC(=O)Nc2ccc(OC(F)F)cc2)C1=O (stereo unspecified)	1.9	·	·	-13.8	·	·
N#C/C(=C\c1ccc(O)c([N+](=O)[O-])c1)c1nc2ccccc2s1	34.2	·	46.2	8.6	·	·
O=C1ON=C(c2ccccc2)/C1=C/c1ccc(O)c(O)c1	27.7	-7.6	45.5	-3.3	41.7*	68.1*
O=C(CN1C(=O)c2ccccc2C1=O)NCC(=O)OCC(=O)c1cccc([N+](=O)[O-])c1	24.3	-9.3	49.0	16.4	70.3*	102.6*
Nc1cc(S(=O)(=O)O)cc2ccc(S(=O)(=O)O)cc12	-12.1	·	-1.6	-33.0	·	·
O=C(Nc1ccccc1C(F)(F)F)NC1CCCCCCC1	-9.9	-3.4	12.2	1.4	8.8	·
COc1cc(/C=C(\C#N)c2nc3ccccc3s2)cc([N+](=O)[O-])c1O	44.5*	-8.9	60.3*	14.9	50.6*	87.7*
O=C(NCCOC(=O)c1cccs1)c1cccnc1	3.3	-3.8	-9.2	3.3	64.5*	24.8
O=S(=O)(O)c1cc(O)c2c(O)c(N=Nc3cc(Cl)ccc3O)c(S(=O)(=O)O)cc2c1	38.9	-7.1	60.1*	8.5	40.2*	69.9*
CC(=O)Nc1ccc(NC(=O)CCC(=O)OCC(=O)c2ccc(C)c([N+](=O)[O-])c2)cc1	10.5	-9.2	42.5	16.1	70.2*	54.5*
Nc1c(N2CCCC2)c2ccccc2oc1=O	31.2	-8.8	55.0*	28.0	70.5*	83.2*
COc1ccc(-c2cc(-c3ccccc3)nc(NN)n2)cc1OC	43.0*	-12.9	86.5*	13.2	57.2*	129.2*
Cc1cc(C)cc(NC(=O)COC(=O)Cn2cnc3c2c(=O)n(C)c(=O)n3C)c1	1.8	0.4	2.1	-11.0	1.5	·
Cc1cc2c(cc1C)-n1nnnc1C(N(Cc1ccccc1)Cc1ccccc1)C(=O)N2 (stereo unspecified)	·	·	·	1.4	·	·
Cc1cc(C)nc(NNS(=O)(=O)c2c(F)cc(F)cc2Br)n1	33.4	-11.4	46.7	22.4	67.1*	114.1*
O=C(Nc1cccc(OC(F)(F)F)c1)c1cccc2c(-c3cccnc3)coc12	-0.3	·	·	6.0	·	·
COc1ccc(S(=O)(=O)NNc2nc(C)cc(C)n2)cc1Br	20.7	-17.7	29.7	7.2	54.3*	52.4*
CCOc1cc(/C=C2\CCC/C(=C\c3cc(Cl)c(O)c(OCC)c3)C2=O)cc(Cl)c1O	59.8*	-8.5	51.2*	39.5	58.3*	110.7*
ON1C2CCCCC2N(O)C1c1ccccc1C(F)(F)F (stereo unspecified)	18.7	-7.6	56.3*	-1.4	48.2*	29.3
CCOc1ccc(CCNC(=O)c2cccnc2N2CCCC2)cc1OCC	2.8	-2.4	-1.6	-0.7	58.3*	51.7*
Cn1c(=O)c2cc(NC(=O)CCc3cccnc3)ccc2n1Cc1ccc(F)cc1	-0.7	·	·	-12.4	·	·
SMILES	CXCR6 inh	APJ ag	CCR6 antag	EBI2 antag	APJ antag	APJ antag conf
COCCNC(=S)N/N=C(\C)c1ccc(Cl)c(Cl)c1Cl	27.0	-3.9	38.4	13.4	43.3*	35.6
C=CCNc1ncnc2c1ncn2[C@H]1CN(Cc2ccco2)C[C@@H](CO)O1	-0.4	·	·	-4.1	·	·
Cc1cc(NC(=O)CCN2C(=O)C3C4CCC(C4)C3C2=O)c(C)cc1Br (stereo unspecified)	-9.8	-2.7	-5.9	8.3	12.2	·
CCOC(=O)C1=CCN(S(=O)(=O)c2ccccc2Br)C1c1ccccc1 (stereo unspecified)	4.3	·	·	5.7	·	·
O=C(CSc1nccn1Cc1ccccc1)NC1CCCC1	-2.4	7.0	6.3	-3.6	-5.8	·
Cc1[nH]c2ccccc2c1Cc1nnc(SCc2ccccc2)o1	5.7	-4.2	1.3	12.3	48.3*	30.8
COc1ccc2c(c1)C(=O)[C@@H](O)[C@H](c1ccc(OC)c(Br)c1)O2	26.0	-20.4	59.1*	8.7	40.0*	79.7*
O=C1Cc2cc(S(=O)(=O)Nc3ccccc3Cl)cc3c2N1CCC3	1.0	1.3	-4.1	0.5	9.2	·
O=C(O)c1ccc(Nc2ccc([N+](=O)[O-])c3nonc23)cc1	34.1	-9.1	59.2*	9.7	42.0*	75.6*
O=C(C1CCN(S(=O)(=O)c2cnc[nH]2)CC1)N1CCn2c1nc1ccccc12	56.1*	-13.6	67.3*	34.8	61.4*	101.0*
COCCN(C(=O)COC(=O)c1ccccc1NCc1ccco1)c1c(N)n(Cc2ccccc2)c(=O)[nH]c1=O	1.4	-2.6	20.1	-1.2	1.3	·
N#C/C(=N\Nc1ccc(S(=O)(=O)N2CCCCCC2)cc1)C(N)=S	17.2	-7.4	31.5	11.8	48.2*	64.4*
O=C(O)c1cccc(Nc2ccc([N+](=O)[O-])c3nonc23)c1	36.1	-6.2	57.5*	9.3	41.4*	78.0*
COc1ccc(Nc2ccc([N+](=O)[O-])c3nonc23)c(OC)c1	44.5*	-7.0	60.0*	17.1	44.3*	78.1*
CC(C)(C)C(c1nc2ccccc2[nH]1)n1c(-c2cc(Cl)cc(Cl)c2)nc2ccccc21 (stereo unspecified)	·	·	·	-33.9	·	·
Cc1cc(C)cc(C(=O)NCC(=O)N2CCN(C(c3ccccc3)c3ccccc3)CC2)c1	9.3	-2.4	1.6	-5.2	-3.5	·
O=S(=O)(c1cccc(Cl)c1Cl)N1CCCCC1	6.7	2.2	3.1	-0.5	40.4*	21.6
CN(C)c1ccc2nc3ccc(=[N+](C)C)cc-3sc2c1	18.5	-6.4	35.7	10.9	45.3*	32.5
CN(CCCn1cnc2c(OCc3ccccc3)ncnc21)Cc1ccco1	-3.7	·	·	3.7	·	·
O=C(CNc1ccc(Br)cc1)c1ccc(Br)s1	41.4*	-16.1	66.3*	38.2	65.8*	107.7*
Cc1cc(C)cc(N2CCCn3c2nc2c3c(=O)[nH]c(=O)n2C)c1	-1.3	-2.0	9.6	-6.3	12.0	·
O=C(C1CCCCC1)N1CCCn2c1nc1ccccc12	-23.0	-2.5	-2.7	2.2	3.5	·
CC(C)Cc1nc2oc3c(Cl)ncnc3c2c2c1CCC2	14.8	-2.1	22.7	48.3*	40.8*	86.4*
COc1cccc2ccc(CC(O)(c3ccccc3)c3ccccc3)nc12	7.4	·	·	14.0	·	·
CCN(CC)c1ccc2nc3ccc(N)cc3[n+](-c3ccccc3)c2c1	39.9	-10.2	58.6*	11.4	45.0*	95.7*
O=C(COC(=O)c1cnccn1)c1cccc([N+](=O)[O-])c1	32.5	-13.4	52.8*	3.0	41.9*	79.4*
